Activity calls are given as the source filed them. No cut-off for these calls is given here.
What was measured:
Rattus norvegicus [1] = assay: Compound was tested for hypotensive activity by measuring the average change in mean arterial blood pressure in mmHg after 24 hr at 50 mg/Kg oral dosing of a conscious rat; type: functional, Artery
Procedure, shortened: (§1)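 Restrained (towel-wrapped, to raise sympathetic tone) conscious female Sprague-Dawley rats with chronic indwelling aortic cannulas exteriorized at the nape; blood pressure recorded directly by transducer before and 4 and 24 h after oral dosing. Compound suspended in carboxymethylcellulose vehicle, 10 mL/kg; doses 50 to 0.05 mg/kg. Two rats averaged per time point; average change ≥5 mmHg taken as significant (p < 0.05).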

Rattus norvegicus [2] = assay: Compound was tested for hypotensive activity by measuring the average change in mean arterial blood pressure in mmHg after 4 hr at 50 mg/Kg oral dosing of a conscious rat; type: functional, Artery; procedure, shortened: as §1
Mus musculus [3] = organism: Mus musculus; assay: Lowest dose of compound associated with clinical signs.; type: functional
Mus musculus [4] = organism: Mus musculus; assay: Lowest dose of compound associated with unacceptable clinical signs.; type: functional
[5] = Acute toxicity was determined in mice; type: organism-based; details: mouse, in vivo
Rattus norvegicus [6] = assay: Compound was tested for hypotensive activity by measuring the average change in mean arterial blood pressure in mmHg after 24 hr at 0.5 mg/Kg oral dosing of a conscious rat; type: functional, Artery; procedure, shortened: as §1
Rattus norvegicus [7] = assay: Hypotensive activity in conscious rat 24 hr after 5 mg/kg p.o. administration.; type: functional; details: route oral; procedure, shortened: as §1
Rattus norvegicus [8] = assay: Compound was tested for hypotensive activity by measuring the average change in mean arterial blood pressure in mmHg after 4 hr at 0.5 mg/Kg oral dosing of a conscious rat; type: functional, Artery; procedure, shortened: as §1
Rattus norvegicus [9] = assay: Hypotensive activity in conscious rat 4 hr after 5 mg/kg p.o. administration.; type: functional; details: route oral; procedure, shortened: as §1
Mus musculus [10] = organism: Mus musculus; assay: Lowest dose of compound associated with clinical signs; type: functional
Rattus norvegicus [11] = assay: Compound was tested for hypotensive activity by measuring the average change in mean arterial blood pressure in mmHg 24 hr after at 50 mg/Kg oral dosing of a conscious rat; type: functional, Artery; procedure, shortened: as §1
Rattus norvegicus [12] = assay: Compound was tested for hypotensive activity by measuring the average change in mean arterial blood pressure in mmHg after 24 hr at 10 mg/Kg oral dosing of a conscious rat; type: functional, Artery; procedure, shortened: as §1
Rattus norvegicus [13] = assay: Compound was tested for hypotensive activity by measuring the average change in mean arterial blood pressure in mmHg after 4 hr at 10 mg/Kg oral dosing of a conscious rat; type: functional, Artery; procedure, shortened: as §1
Rattus norvegicus [14] = assay: Compound was tested for hypotensive activity by measuring the average change in mean arterial blood pressure in mmHg at 3 mg/Kg oral dosing of a conscious rat; IA is Inactive; type: functional, organism-based; details: Artery; procedure, shortened: as §1
Rattus norvegicus [15] = assay: Compound was tested for hypotensive activity by measuring the average change in mean arterial blood pressure in mmHg at 4 hr after at 50 mg/Kg oral dosing of a conscious rat; type: functional, Artery; procedure, shortened: as §1
Rattus norvegicus [16] = assay: Compound was tested for hypotensive activity by measuring the average change in mean arterial blood pressure in mmHg after 24 hr at 0.1 mg/Kg oral dosing of a conscious rat; type: functional, Artery; procedure, shortened: as §1
Rattus norvegicus [17] = assay: Compound was tested for hypotensive activity by measuring the average change in mean arterial blood pressure in mmHg after 4 hr at 0.1 mg/Kg oral dosing of a conscious rat; type: functional, Artery; procedure, shortened: as §1
Rattus norvegicus [18] = assay: Compound was tested for hypotensive activity by measuring the average change in mean arterial blood pressure in mmHg after 24 hr at 150 mg/Kg oral dosing of a conscious rat; type: functional, Artery
Rattus norvegicus [19] = assay: Compound was tested for hypotensive activity by measuring the average change in mean arterial blood pressure in mmHg after 4 hr at 150 mg/Kg oral dosing of a conscious rat; type: functional, Artery

**Q.** What does the source list for `O=C(c1ccc(Nc2ccnc3cc(C(F)(F)F)ccc23)cc1)N1CCC(c2ccccc2)CC1`?
**A.** Activity (Rattus norvegicus [1]): -17 mmHg; Activity (Rattus norvegicus [2]): -4 mmHg

**Q.** Which Dose (Mus musculus [3]) does the source give for `CS(=O)(=O)c1ccc(N2CCN(C(=O)c3ccc(Nc4ccnc5cc(C(F)(F)F)ccc45)cc3)CC2)cc1` here?
**A.** Its Dose is 316 mg/kg.

**Q.** What about the Dose (Mus musculus [4]) of the same compound?
**A.** The Dose was 1000 mg/kg.

**Q.** What about the LD50 [5] of the same compound?
**A.** Its LD50 is 3160 mg/kg.

**Q.** And the Activity (Rattus norvegicus [6])?
**A.** The Activity was -5 mmHg.

**Q.** And the Activity (Rattus norvegicus [7])?
**A.** Its Activity is -16 mmHg.

**Q.** What about the Activity (Rattus norvegicus [8]) of the same compound?
**A.** The Activity was -7 mmHg.

**Q.** And the Activity (Rattus norvegicus [9])?
**A.** The Activity was -10 mmHg.

**Q.** With `COc1ccc(C2=CCN(C(=O)c3ccc(Nc4ccnc5cc(C(F)(F)F)ccc45)cc3)CC2)cc1` as the compound, how does the Activity (Rattus norvegicus [7]) read?
**A.** The Activity was -2 mmHg.

**Q.** And the Activity (Rattus norvegicus [9])?
**A.** Its Activity is -6 mmHg.

**Q.** Which results are given for `Cc1cccc(C2=CCN(C(=O)c3ccc(Nc4ccnc5cc(C(F)(F)F)ccc45)cc3)CC2)c1`?
**A.** Activity (Rattus norvegicus [7]): -8 mmHg; Activity (Rattus norvegicus [9]): -8 mmHg

**Q.** Which Dose (Mus musculus [3]) does the source give for `CN(C)S(=O)(=O)N1CCN(C(=O)c2ccc(Nc3ccnc4cc(C(F)(F)F)ccc34)cc2)CC1` here?
**A.** Its Dose is 100 mg/kg.

**Q.** And the Dose (Mus musculus [4])?
**A.** Its Dose is over 3160 mg/kg.

**Q.** And the LD50 [5]?
**A.** Its LD50 is over 3160 mg/kg.

**Q.** What about the Activity (Rattus norvegicus [6]) of the same compound?
**A.** The Activity was -2 mmHg.

**Q.** What about the Activity (Rattus norvegicus [7]) of the same compound?
**A.** Its Activity is -6 mmHg.

**Q.** What about the Activity (Rattus norvegicus [8]) of the same compound?
**A.** Its Activity is -6 mmHg.

**Q.** What about the Activity (Rattus norvegicus [9]) of the same compound?
**A.** The Activity was -18 mmHg.

**Q.** For `O=C(c1ccc(Nc2ccnc3cc(C(F)(F)F)ccc23)cc1)N1CCNCC1`, which Dose (Mus musculus [10]) is on record?
**A.** The Dose was 100 mg/kg.

**Q.** And the Dose (Mus musculus [4])?
**A.** The Dose was 1000 mg/kg.

**Q.** And the LD50 [5]?
**A.** Its LD50 is 1780 mg/kg.

**Q.** What about the Activity (Rattus norvegicus [11]) of the same compound?
**A.** The Activity was -22 mmHg.

**Q.** What about the Activity (Rattus norvegicus [12]) of the same compound?
**A.** The Activity was -8 mmHg.

**Q.** What about the Activity (Rattus norvegicus [13]) of the same compound?
**A.** Its Activity is -7 mmHg.

**Q.** And the Activity (Rattus norvegicus [14])?
**A.** The Activity was “inactive”.

**Q.** And the Activity (Rattus norvegicus [15])?
**A.** Its Activity is -15 mmHg.

**Q.** With `COc1ccccc1N1CCN(C(=O)c2ccc(Nc3ccnc4cc(C(F)(F)F)ccc34)cc2)CC1` as the compound, how does the Activity (Rattus norvegicus [1]) read?
**A.** The Activity was -27 mmHg.

**Q.** And the Activity (Rattus norvegicus [2])?
**A.** Its Activity is -13 mmHg.

**Q.** Which results are given for `O=C(c1ccc(Nc2ccnc3cc(C(F)(F)F)ccc23)cc1)N1CC=C(c2ccc(Cl)cc2)CC1`?
**A.** Dose (Mus musculus [3]): <100 mg/kg; Dose (Mus musculus [4]): 316 mg/kg; LD50 [5]: 1000 mg/kg; Activity (Rattus norvegicus [16]): -11 mmHg; Activity (Rattus norvegicus [7]): -16 mmHg; Activity (Rattus norvegicus [17]): -3 mmHg; Activity (Rattus norvegicus [9]): -7 mmHg

**Q.** For `Cc1ccccc1N1CCN(S(=O)(=O)c2ccc(Nc3ccnc4cc(C(F)(F)F)ccc34)cc2)CC1`, which Activity (Rattus norvegicus [6]) is on record?
**A.** Its Activity is 0 mmHg.

**Q.** What about the Activity (Rattus norvegicus [7]) of the same compound?
**A.** The Activity was -13 mmHg.

**Q.** What about the Activity (Rattus norvegicus [8]) of the same compound?
**A.** The Activity was -1 mmHg.

**Q.** And the Activity (Rattus norvegicus [9])?
**A.** The Activity was -10 mmHg.

**Q.** For `O=C(c1ccc(Nc2ccnc3cc(C(F)(F)F)ccc23)cc1)N1CCN(c2[nH]cnc3ncnc2-3)CC1`, which Activity (Rattus norvegicus [1]) is on record?
**A.** Its Activity is -3 mmHg.

**Q.** What about the Activity (Rattus norvegicus [2]) of the same compound?
**A.** The Activity was -4 mmHg.

**Q.** Which Activity (Rattus norvegicus [7]) does the source give for `COc1ccc(C2(O)CCN(C(=O)c3ccc(Nc4ccnc5cc(C(F)(F)F)ccc45)cc3)CC2)cc1` here?
**A.** The Activity was -5 mmHg.

**Q.** And the Activity (Rattus norvegicus [9])?
**A.** The Activity was -15 mmHg.

**Q.** For `COc1cc(N2CCN(C(=O)c3ccc(Nc4ccnc5cc(C(F)(F)F)ccc45)cc3)CC2)nc(OC)n1`, which Dose (Mus musculus [3]) is on record?
**A.** The Dose was under 100 mg/kg.

**Q.** What about the Dose (Mus musculus [4]) of the same compound?
**A.** Its Dose is under 100 mg/kg.

**Q.** And the LD50 [5]?
**A.** The LD50 was over 3160 mg/kg.

**Q.** And the Activity (Rattus norvegicus [6])?
**A.** Its Activity is -12 mmHg.

**Q.** What about the Activity (Rattus norvegicus [7]) of the same compound?
**A.** Its Activity is -24 mmHg.

**Q.** And the Activity (Rattus norvegicus [1])?
**A.** Its Activity is -29 mmHg.

**Q.** What about the Activity (Rattus norvegicus [8]) of the same compound?
**A.** Its Activity is -2 mmHg.

**Q.** What about the Activity (Rattus norvegicus [9]) of the same compound?
**A.** The Activity was -10 mmHg.

**Q.** And the Activity (Rattus norvegicus [2])?
**A.** The Activity was -13 mmHg.

**Q.** With `Cc1cccc(C2(O)CCN(C(=O)c3ccc(Nc4ccnc5cc(C(F)(F)F)ccc45)cc3)CC2)c1` as the compound, how does the Activity (Rattus norvegicus [6]) read?
**A.** The Activity was -1 mmHg.

**Q.** What about the Activity (Rattus norvegicus [7]) of the same compound?
**A.** The Activity was -4 mmHg.

**Q.** What about the Activity (Rattus norvegicus [8]) of the same compound?
**A.** The Activity was -4 mmHg.

**Q.** And the Activity (Rattus norvegicus [9])?
**A.** The Activity was -10 mmHg.

**Q.** With `COc1ccc(N2CCN(Cc3ccc(Nc4ccnc5cc(C(F)(F)F)ccc45)cc3)CC2)cc1` as the compound, how does the Activity (Rattus norvegicus [18]) read?
**A.** The Activity was -16 mmHg.

**Q.** And the Activity (Rattus norvegicus [1])?
**A.** The Activity was -1 mmHg.

**Q.** What about the Activity (Rattus norvegicus [19]) of the same compound?
**A.** The Activity was -5 mmHg.

**Q.** And the Activity (Rattus norvegicus [2])?
**A.** The Activity was 1 mmHg.
